# From ChEMBL document CHEMBL1128448, “Synthesis and antifungal activity of new azole derivatives containing an N-acylmorpholine ring” (1995)
# How the values were obtained:
# Format in all cases: functional
# [1] = test system: Aspergillus flavus; experiment: In vivo Evaluation of minimum inhibitory concentration against Aspergillus flavus 19; conditions: in the assay text read “In vitro” for “In vivo”
# In short: (§1)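 Stocks are 800 μg/mL in 50% ethanol. Each plate gets 10 μL of inoculum at 10^5 cfu/mL. Incubation at 25 °C, 48 h for yeasts and 120 h for dermatophytes and molds. Organisms are ATCC strains or clinical isolates.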
# [2] = test system: Candida albicans; experiment: […] Evaluation of minimum inhibitory concentration against Candida albicans 406; in short: as §1
# [3] = test system: Candida albicans; experiment: […] Evaluation of minimum inhibitory concentration against Candida albicans 60; in short: as §1
# [4] = test system: Candida albicans; experiment: In vitro Evaluation of minimum inhibitory concentration against Candida albicans 76; in short: as §1
# [5] = test system: Meyerozyma guilliermondii; experiment: In vitro Evaluation of minimum inhibitory concentration against Candida guilliermondii 26; in short: as §1
# [6] = test system: Candida parapsilosis; experiment: In vitro evaluation of minimum inhibitory concentration against Candida parapsilosis 61; in short: as §1
# [7] = test system: Candida tropicalis; experiment: In vitro evaluation of minimum inhibitory concentration against Candida tropicalis 2.11; in short: as §1
# [8] = test system: Mus sp.; experiment: In vivo evaluation of % survival rate after peroral administration on 3rd day at dose 2.5 mg/kg; conditions: Mus sp., po
# [9] = test system: Mus sp.; experiment: In vivo evaluation of % survival rate after peroral administration on 5th day at dose 1 mg/kg; conditions: route oral, 1 mg/kg
# [10] = test system: Mus sp.; experiment: In vivo evaluation of % survival rate after peroral administration on 5th day at dose 2.5 mg/kg; conditions: Mus sp., po
# [11] = test system: Mus sp.; experiment: In vivo evaluation of % survival rate after peroral administration on 7th day at dose 1 mg/kg; conditions: route oral, 1 mg/kg
# [12] = test system: Mus sp.; experiment: In vivo evaluation of % survival rate after peroral administration on 7th day at dose 2.5 mg/kg; conditions: Mus sp., po
# [13] = test system: Mus sp.; experiment: In vivo evaluation of % survival rate after peroral administration on 9th day at dose 1 mg/kg; conditions: route oral, 1 mg/kg
# [14] = test system: Mus sp.; experiment: In vivo evaluation of % survival rate after peroral administration on 9th day at dose 2.5 mg/kg; conditions: Mus sp., po
# [15] = test system: Rhodotorula mucilaginosa; experiment: In vitro evaluation of minimum inhibitory concentration against Rhodotorula rubra 16; in short: as §1
# [16] = test system: Kluyveromyces marxianus; experiment: In vitro evaluation of minimum inhibitory concentration against Candida pseudotropicalis 13; in short: as §1
smiles,measurement,setting,value
C[C@H]1N(C(=O)c2ccc(C(F)(F)F)cc2)CC(=O)O[C@@]1(Cn1cncn1)c1ccc(Cl)cc1Cl (racemic),MIC,[1],> 80 µg/mL
same,MIC,[2],5 µg/mL
same,MIC,[3],10 µg/mL
same,MIC,[4],20 µg/mL
same,MIC,[5],80 µg/mL
same,MIC,[6],40 µg/mL
same,MIC,[7],80 µg/mL
same,survival at 2.5 mg/kg,[8],100%
same,Survival,[9],80%
same,survival at 2.5 mg/kg,[10],100%
same,Survival,[11],55%
same,survival at 2.5 mg/kg,[12],100%
same,Survival,[13],45%
same,survival at 2.5 mg/kg,[14],100%
same,MIC,[15],80 µg/mL
same,MIC,[16],20 µg/mL
